From ChEMBL document CHEMBL4052823, “Extra Sugar on Vancomycin: New Analogues for Combating Multidrug-Resistant Staphylococcus aureus and Vancomycin-Resistant Enterococci” (J Med Chem, 2018) come the findings set out here.

In brackets after ≈: the same amount, converted by molar mass. Activity calls are given as the source filed them. The rule behind the calls is not given here.

Data set [1] in a line: Volume of distribution at steady state in CD1 mouse at 5 mg/kg, iv. It counts as ADME, organism-based. The settings on record: in vivo, read-out: Vdss. In outline: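 Fasted male CD-1 mice (18−22 g), 5 mg/kg single dose into the tail vein, 6 per group. T1/2, AUClast, AUCINF_obs, CL_obs, MRTINF_obs and VSS_obs were calculated for each animal from its time−concentration curve.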

In data set [2] the test system is Enterococcus faecium. Description: Antibacterial activity against glycopeptide-resistant Enterococcus faecium Efm-HS-08257 vanM after 24 hrs by broth microdilution method. The settings on record: Efm-HS-08257, 24 h. Format: functional. A digest of the protocol: (§1)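 Broth microdilution in cation-adjusted Mueller-Hinton II broth. DMSO stocks were diluted in broth and twofold serially from 128 to 0.0625 μg/mL or lower. Each well was inoculated with ~10^5 CFU of exponential-phase bacteria and incubated at 37 °C for 24 h. MIC was the lowest concentration giving complete growth inhibition, read per CLSI. Growth controls contained broth plus DMSO.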
A general note: In broth dilution the organism is exposed to a series of concentrations in liquid medium.

For data set [3], the system named is Staphylococcus aureus. Description: Antibacterial activity against methicillin-resistant Staphylococcus aureus USA300 LAC infected in BALB/c mouse assessed as mouse survival rate at 7 mg/kg, ip administered as single dose measured after 10 days relative to control. It counts as functional. The settings on record: 240 h. A digest of the protocol: (§2)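 Female BALB/c mice, 6−8 weeks old, were anesthetized with pentobarbital and infected retro-orbitally with ~2.35 × 10^8 CFU of exponential-phase USA300 LAC, 15 per group. A single 7 mg/kg ip dose was given 1 h after infection. Deaths were recorded daily to build survival curves.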

The subject of data set [4] is Enterococcus faecium. Description: Antibacterial activity against glycopeptide-resistant Enterococcus faecium Efm-HS-vb01 vanB after 24 hrs by broth microdilution method. It counts as functional. The settings on record: Efm-HS-vb01, 24 h. A digest of the protocol: as §1
The nature of data set [5]: Binding affinity to Ac2Lys-dAla-dAla at 2 mM by 1H-13C HSQC NMR method. A digest of the protocol:
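Constant-time [13C,1H]-HSQC at 600 MHz. The compound (2 mM in D2O, pH 3.1, 25 °C) was recorded alone, then again after adding Ac2Lys-dAla-dAla to a final 10 mM under the same conditions. Spectra were overlaid.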

In the next data set the test system is HK-2. Description: Cytotoxicity against human HK2 cells assessed as decrease in cell viability at 10 to 100 uM after 72 hrs by CCK8 assay. It counts as cell-based. The following applies: hk-2, 72 h. A digest of the protocol:
(§3)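 HK-2 and HL-7702 cells were seeded at ~5000 cells/well, incubated overnight, then exposed to compound at final 10, 50 and 100 μM for 72 h. CCK-8 was added for 1.5 h at 37 °C and OD450 read. Viability was OD treated / OD untreated × 100, with triplicates.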
A general note: Tetrazolium dyes change colour on reduction, which living cells bring about.

The subject of data set [6] is Enterococcus faecium. Put plainly: Antibacterial activity against glycopeptide-resistant Enterococcus faecium Efm-HS-06188 vanA after 24 hrs by broth microdilution method. Format: functional. The following applies: Efm-HS-06188, 24 h. In outline: as §1
The nature of data set [7]: Clearance in CD1 mouse at 5 mg/kg, iv. The following applies: in vivo. It counts as ADME, organism-based. In outline:
(§4)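 Fasted male CD-1 mice (18−22 g), 5 mg/kg single dose into the tail vein, 6 per group. Blood sampled at 0.25, 0.75, 2, 4, 8 and 24 h and analysed by UPLC-MS/MS. T1/2, AUClast, AUCINF_obs, CL_obs, MRTINF_obs and VSS_obs were calculated for each animal from its time−concentration curve.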

The test system of data set [8] is Staphylococcus aureus. Description: Antibacterial activity against healthcare-associated methicillin-resistant/vancomycin-intermediate Staphylococcus aureus Mu50 infected in BALB/c mouse assessed as decrease in liver CFU levels at 7 mg/kg, ip administered twice in 24 hrs interval measured after 5 days. Format: functional, organism-based. In outline:
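Female BALB/c mice, 6−8 weeks old, were anesthetized with pentobarbital and infected retro-orbitally with ~3.8 × 10^8 CFU of exponential-phase Mu50, 12 per group. Treatment started 1 h post-infection: 7 mg/kg ip in sterile water, two doses 24 h apart. At day 5 mice were euthanized and liver homogenates plated on TSA for CFU counts. Groups were compared by two-tailed Mann−Whitney test.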

The nature of data set [9]: MRT (infinity) in CD1 mouse at 5 mg/kg, iv. It counts as ADME, organism-based. The following applies: in vivo. A digest of the protocol: as §4
A short description of data set [10]: AUClast in CD1 mouse at 5 mg/kg, iv. It counts as ADME, organism-based. Set-up: dose 5 mg/kg, route intravenous, time 0 - last. The following applies: in vivo. A digest of the protocol:
as §4

Data set [11] relates to Staphylococcus aureus. Description: Antibacterial activity against vancomycin/methicillin-susceptible Staphylococcus aureus Newman […] after 24 hrs by broth microdilution method. It counts as functional. In outline:
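Broth microdilution in cation-adjusted Mueller-Hinton II broth. […] Each well received ~10^5 CFU of exponential-phase bacteria and was incubated at 37 °C for 24 h. MIC was taken as the lowest concentration giving complete growth inhibition, interpreted per CLSI.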

Data set [12] in a line: Half life in CD1 mouse at 5 mg/kg, iv. Format: ADME, organism-based. The following applies: in vivo. A digest of the protocol: as §4
Data set [13] deals with Staphylococcus aureus. Description: Potency index, ratio of telavancin MIC90 to test compound MIC90 for vancomycin/methicillin-susceptible Staphylococcus aureus Newman […]. It counts as functional.
Data set [14] has as its system Enterococcus faecium. Put plainly: Potency index, ratio of oritavancin MIC90 to test compound MIC90 for glycopeptide-resistant Enterococcus faecium Efm-HS-vb01 vanB. It counts as functional.
Data set [15] relates to Staphylococcus aureus. Description: Antibacterial activity against healthcare-associated methicillin-resistant/vancomycin-intermediate Staphylococcus aureus Mu50 after 24 hrs by broth microdilution method. It counts as functional. The settings on record: Mu50, 24 h. A digest of the protocol: as §1
For a further data set, the system named is Blood. Description: Drug uptake in CD1 mouse blood at 5 mg/kg, iv. It counts as ADME, organism-based. The following applies: in vivo. In outline:
as §4

Data set [16] has as its system Enterococcus faecium. Description: Antibacterial activity against glycopeptide-resistant Enterococcus faecium Efm-HS-0847 vanM after 24 hrs by broth microdilution method. Format: functional. The settings on record: Efm-HS-0847, 24 h. In outline: as §1
Data set [17] relates to Enterococcus faecium. Description: Potency index, ratio of telavancin MIC90 to test compound MIC90 for glycopeptide-resistant Enterococcus faecium Efm-HS-vb01 vanB. It counts as functional.
For the next data set, the system named is L02. Put plainly: Cytotoxicity against human HL7702 cells assessed as decrease in cell viability at 10 to 100 uM after 72 hrs by CCK8 assay. It counts as cell-based. The settings on record: l02, 72 h. In outline: as §3
In data set [18] the test system is Enterococcus faecium. Put plainly: Antibacterial activity against glycopeptide-resistant Enterococcus faecium Efm-HS-0649 vanA after 24 hrs by broth microdilution method. The settings on record: Efm-HS-0649, 24 h. It counts as functional. A digest of the protocol: as §1
Data set [19] can be described thus: AUC (infinity) in CD1 mouse at 5 mg/kg, iv. It counts as ADME, organism-based. Set-up: dose 5 mg/kg, route intravenous, time infinity. The following applies: in vivo. In outline:
as §4

The subject of data set [20] is Staphylococcus aureus. Description: Antibacterial activity against methicillin-resistant Staphylococcus aureus USA300 LAC infected in BALB/c mouse assessed as increase in mouse survival rate at 7 mg/kg, ip administered as single dose after 10 days relative to control. Format: functional, organism-based. In outline: as §2

In the case of `CN[C@H](CC(C)C)C(=O)N[C@H]1C(=O)N[C@@H](CC(N)=O)C(=O)N[C@H]2C(=O)N[C@H]3C(=O)N[C@H](C(=O)N[C@H](C(=O)O)c4cc(O)c(CNCCO[C@@H]5O[C@H](CO)[C@H](O)[C@H](O)[C@H]5O)c(O)c4-c4cc3ccc4O)[C@H](O)c3ccc(c(Cl)c3)Oc3cc2cc(c3O[C@@H]2O[C@H](CO)[C@@H](O)[C@H](O)[C@H]2O[C@H]2C[C@](C)(NCc3ccc(-c4ccc(C(F)(F)F)cc4)cc3)[C@H](O)[C@H](C)O2)Oc2ccc(cc2Cl)[C@H]1O`, the Vd in data set [1] was determined as 1.08 L/kg. In addition, the MIC – broadly, the least concentration at which growth counts as inhibited – with Enterococcus faecium [2] was 2 µg/mL (≈ 1.04 µM); in the data set with Enterococcus faecium [4] it was at most 0.06 µg/mL; against Enterococcus faecium [6], 1 µg/mL (≈ 0.521 µM); in the data set with Enterococcus faecium [16], 8 µg/mL (≈ 4.17 µM); against Enterococcus faecium [18], 2 µg/mL (≈ 1.04 µM). In addition, the survival at 7 mg/kg in the data set on Staphylococcus aureus [3] is 86.7%. In addition, the outcome (in data set [5]; in the data set with Staphylococcus aureus [8]) was Active. The Activity entry in the data set on HK-2 and with L02 was “Non-Toxic” in each case. Also, the clearance – broadly, the rate of elimination divided by the concentration – in data set [7] worked out at 4.42 mL/min/kg. The MRT inf (in general, the average time that molecules of a dose stay in the body) in data set [9] worked out at 4.21 h. In addition, the AUC(0-t) (in general, the area under the concentration-time curve up to a stated or last time point) in [10] is 16600 ng·h/mL. For the same molecule, the MIC90 (in general, the lowest concentration that inhibits either 90% of growth or 90% of the strains tested, depending on the study) was found to be 0.03 µg/mL (≈ 0.0156 µM) against Staphylococcus aureus [11] and 0.25 µg/mL (≈ 0.13 µM) against Staphylococcus aureus [15]. The half-life – broadly, how long it takes for the measured level to halve – in [12] was 2.94 h. In addition, the Ratio in the data set with Staphylococcus aureus [13] was 8 - 16; in the data set on Enterococcus faecium [14] it was 4; in the data set on Enterococcus faecium [17], 16. This molecule returned a Drug uptake in the data set on Blood of over 1 µg/mL. Further, the AUC(0-inf) (commonly total exposure, with the tail of the curve extrapolated) in data set [19] amounted to 20000 ng·h/mL.

As for `CN[C@H](CC(C)C)C(=O)N[C@H]1C(=O)N[C@@H](CC(N)=O)C(=O)N[C@H]2C(=O)N[C@H]3C(=O)N[C@H](C(=O)N[C@H](C(=O)O)c4cc(O)c(CN[C@H]5C(O)O[C@H](CO)[C@H](O)[C@@H]5O)c(O)c4-c4cc3ccc4O)[C@H](O)c3ccc(c(Cl)c3)Oc3cc2cc(c3O[C@@H]2O[C@H](CO)[C@@H](O)[C@H](O)[C@H]2O[C@H]2C[C@](C)(NCc3ccc(-c4ccc(C(F)(F)F)cc4)cc3)[C@H](O)[C@H](C)O2)Oc2ccc(cc2Cl)[C@H]1O` (stereo partly specified), the Vd in data set [1] was determined as 0.9 L/kg. Moreover, the MIC is 2 µg/mL (≈ 1.07 µM) in the data set with Enterococcus faecium [2]; at most 0.06 µg/mL in the data set with Enterococcus faecium [4]; 1 µg/mL (≈ 0.533 µM) against Enterococcus faecium [6]; 4 µg/mL (≈ 2.13 µM) with Enterococcus faecium [16]; 1 µg/mL (≈ 0.533 µM) against Enterococcus faecium [18]. In the data set on Staphylococcus aureus [20], the outcome was Active. In data set [7], this molecule came in with a clearance of 3.45 mL/min/kg. Further, in [9], the MRT inf was determined as 4.41 h. Moreover, the AUC(0-t) in [10] was 20100 ng·h/mL. The MIC90 against Staphylococcus aureus [11] was determined as 0.015 µg/mL (≈ 0.008 µM); against Staphylococcus aureus [15], 0.12 µg/mL (≈ 0.064 µM). In [12], this molecule showed a half-life of 3.45 h. Besides, the Ratio in the data set on Staphylococcus aureus [13] was 8 - 16; with Enterococcus faecium [14] it was 4; with Enterococcus faecium [17] it was 16. The Drug uptake in the data set on Blood is over 1 µg/mL. For the same molecule, in [19], the AUC(0-inf) is 24300 ng·h/mL.

In the case of `CN[C@H](CC(C)C)C(=O)N[C@H]1C(=O)N[C@@H](CC(N)=O)C(=O)N[C@H]2C(=O)N[C@H]3C(=O)N[C@H](C(=O)N[C@H](C(=O)O)c4cc(O)c(CNCCCNC(=O)[C@H](O)[C@@H](O)[C@H](O)[C@H](O)CO)c(O)c4-c4cc3ccc4O)[C@H](O)c3ccc(c(Cl)c3)Oc3cc2cc(c3O[C@@H]2O[C@H](CO)[C@@H](O)[C@H](O)[C@H]2O[C@H]2C[C@](C)(NCc3ccc(-c4ccc(C(F)(F)F)cc4)cc3)[C@H](O)[C@H](C)O2)Oc2ccc(cc2Cl)[C@H]1O`, the Vd in data set [1] worked out at 1.83 L/kg. In addition, the MIC turned out to be 4 µg/mL (≈ 2.05 µM) against Enterococcus faecium [2]; 0.5 µg/mL (≈ 0.257 µM) against Enterococcus faecium [4]; 1 µg/mL (≈ 0.513 µM) in the data set on Enterococcus faecium [6]; 8 µg/mL (≈ 4.11 µM) against Enterococcus faecium [16]; 2 µg/mL (≈ 1.03 µM) with Enterococcus faecium [18]. For the same molecule, the outcome in the data set on Staphylococcus aureus [20] was Active. In data set [7], this molecule displayed a clearance of 6.4 mL/min/kg. The molecule also returned an MRT inf in data set [9] of 4.79 h. Moreover, in data set [10], the AUC(0-t) was determined as 10700 ng·h/mL. Moreover, the MIC90 against Staphylococcus aureus [11] was 0.06 µg/mL (≈ 0.0308 µM); against Staphylococcus aureus [15] it was 0.25 µg/mL (≈ 0.128 µM). Also, in data set [12], the half-life is 3.72 h. Besides, the Ratio in the data set on Staphylococcus aureus [13] was 8 - 16. For the same molecule, the Drug uptake in the data set with Blood is over 1 µg/mL. In [19], the AUC(0-inf) is 13400 ng·h/mL.
